Experimental data from ChEMBL document CHEMBL1153560, “In vitro activities of doripenem and six comparator drugs against 423 aerobic and anaerobic bacterial isolates from infected diabetic foot wounds” (2008).
Values after ≈ are worked out from the molar mass of the structure shown.

Legend:
Assay type in all cases: functional
Prevotella bivia = assay: Antibacterial activity against Prevotella bivia isolated from patient with diabetic foot infection after 44 to 48 hrs by agar dilution method
How it was run: (§1)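 CLSI M11-A7 agar dilution: serial twofold drug dilutions made on the test day and added to molten agar. Spots of 10^5 CFU were applied by replicator, with drug-free control plates inoculated before and after each set. Incubation was 44 to 48 h at 37°C in an anaerobic chamber. MIC was the lowest concentration giving no growth or a marked change in growth versus controls.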

Clostridium cadaveris = assay: Antibacterial activity against Clostridium cadaveris isolated from patient with diabetic foot infection after 44 to 48 hrs by agar dilution method; how it was run: as §1
Lacrimispora sphenoides [1] = assay: Antibacterial activity against Clostridium sphenoides isolated from patient with diabetic foot infection after 44 to 48 hrs by agar dilution method; how it was run: as §1
Anaerococcus tetradius = assay: Antibacterial activity against Anaerococcus tetradius isolated from patient with diabetic foot infection after 44 to 48 hrs by agar dilution method; how it was run: as §1
[2] = test system: Corynebacterium urealyticum; assay: Antibacterial activity against Corynebacterium urealyticum isolated from patient with diabetic foot infection assessed as percent resistant isolates after 48 hrs by broth microdilution method
How it was run: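 Isolates subcultured on Trypticase soy blood agar. Broth microdilution in cation-adjusted Mueller-Hinton broth with lysed horse blood, using in-house twofold dilution trays stored at −70°C. Inoculum from overnight colonies at about 5 × 10^5 CFU/ml final. Read after 18 to 24 h at 37°C, up to 48 h for some Corynebacterium strains.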

[3] = test system: Staphylococcus haemolyticus; assay: Antibacterial activity against Staphylococcus haemolyticus isolated from patient with diabetic foot infection after 18 to 24 hrs by broth microdilution method
Streptococcus pyogenes = assay: Antibacterial activity against Streptococcus pyogenes isolated from patient with diabetic foot infection after 18 to 24 hrs by broth microdilution method
How it was run: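 Streptococcal isolates were subcultured on Trypticase soy blood agar. Broth microdilution used cation-adjusted Mueller-Hinton broth with lysed horse blood, in in-house trays of serial twofold drug dilutions stored at −70°C. Overnight colonies were suspended to a final inoculum of approximately 5 × 10^5 CFU/ml. MIC was read after 18 to 24 h incubation at 37°C.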

Bacteroides caccae [4] = assay: Antibacterial activity against Bacteroides caccae isolated from patient with diabetic foot infection after 44 to 48 hrs by agar dilution method; how it was run: as §1
Bacteroides ovatus = assay: Antibacterial activity against Bacteroides ovatus isolated from patient with diabetic foot infection after 44 to 48 hrs by agar dilution method; how it was run: as §1
[5] = test system: Streptococcus dysgalactiae subsp. equisimilis; assay: Antibacterial activity against Streptococcus dysgalactiae subsp. equisimilis isolated from patient with diabetic foot infection assessed as percent resistant isolates after 18 to 24 hrs by broth microdilution method
How it was run: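 Streptococci subcultured on Trypticase soy blood agar and tested by broth microdilution in cation-adjusted Mueller-Hinton broth with lysed horse blood. In-house twofold dilution trays stored at −70°C. About 5 × 10^5 CFU/ml final inoculum from overnight colonies. Read after 18 to 24 h at 37°C.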

Bacteroides caccae [6] = assay: Antibacterial activity against Bacteroides caccae isolated from patient with diabetic foot infection assessed as percent resistant isolates after 44 to 48 hrs by agar dilution method
How it was run: (§2)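 Agar dilution per CLSI M11-A7. Twofold drug dilutions made on the test day and added to molten agar. Replicator-applied inoculum of 10^5 CFU/spot. Drug-free control plates inoculated before and after each drug set. Incubation at 37°C for 44 to 48 h, anaerobic chamber. MIC taken as the lowest concentration giving no growth or a marked change in growth versus controls.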

Bacteroides stercoris = assay: Antibacterial activity against Bacteroides stercoris isolated from patient with diabetic foot infection assessed as percent resistant isolates after 44 to 48 hrs by agar dilution method; how it was run: as §2
Parabacteroides merdae = assay: Antibacterial activity against Parabacteroides merdae isolated from patient with diabetic foot infection after 44 to 48 hrs by agar dilution method; how it was run: as §1
Phocaeicola vulgatus = assay: Antibacterial activity against Bacteroides vulgatus isolated from patient with diabetic foot infection assessed as percent resistant isolates after 44 to 48 hrs by agar dilution method; how it was run: as §2
[7] = test system: Parabacteroides distasonis; assay: Antibacterial activity against Parabacteroides distasonis isolated from patient with diabetic foot infection assessed as percent resistant isolates after 44 to 48 hrs by agar dilution method; how it was run: as §2
[8] = test system: Anaerocolumna aminovalerica; assay: Antibacterial activity against Clostridium aminovalericum isolated from patient with diabetic foot infection assessed as percent resistant isolates after 44 to 48 hrs by agar dilution method; how it was run: as §2
[9] = test system: Corynebacterium aurimucosum; assay: Antibacterial activity against Corynebacterium aurimucosum isolated from patient with diabetic foot infection after 48 hrs by broth microdilution method
How it was run: (§3)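 Isolates were subcultured on Trypticase soy blood agar. Broth microdilution used cation-adjusted Mueller-Hinton broth with lysed horse blood, in-house trays of twofold drug dilutions stored at −70°C. Colonies from overnight growth gave a final inoculum of about 5 × 10^5 CFU/ml. Trays were read after 18 to 24 h at 37°C, up to 48 h for some strains.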

Corynebacterium jeikeium = assay: Antibacterial activity against Corynebacterium jeikeium isolated from patient with diabetic foot infection after 48 hrs by broth microdilution method; how it was run: as §3
[10] = test system: Corynebacterium minutissimum; assay: Antibacterial activity against Corynebacterium minutissimum isolated from patient with diabetic foot infection after 48 hrs by broth microdilution method; how it was run: as §3
Corynebacterium striatum = assay: Antibacterial activity against Corynebacterium striatum isolated from patient with diabetic foot infection after 48 hrs by broth microdilution method; how it was run: as §3
Lacrimispora sphenoides [11] = assay: Antibacterial activity against Clostridium sphenoides isolated from patient with diabetic foot infection assessed as percent resistant isolates after 44 to 48 hrs by agar dilution method; how it was run: as §2
Cutibacterium acnes = assay: Antibacterial activity against Propionibacterium acnes isolated from patient with diabetic foot infection assessed as percent resistant isolates after 44 to 48 hrs by agar dilution method; how it was run: as §2
[12] = test system: Peptoniphilus asaccharolyticus; assay: Antibacterial activity against Peptoniphilus asaccharolyticus isolated from patient with diabetic foot infection assessed as percent resistant isolates after 44 to 48 hrs by agar dilution method; how it was run: as §2
Anaerococcus vaginalis = assay: Antibacterial activity against Anaerococcus vaginalis isolated from patient with diabetic foot infection assessed as percent resistant isolates after 44 to 48 hrs by agar dilution method; how it was run: as §2
Enterobacter cloacae = assay: Antibacterial activity against Enterobacter cloacae isolated from patient with diabetic foot infection assessed as percent resistant isolates after 18 to 24 hrs by broth microdilution method
How it was run: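 Aerobes subcultured on Trypticase soy blood agar, then broth microdilution in cation-adjusted Mueller-Hinton broth. Trays prepared in-house with twofold dilutions and stored at −70°C. Overnight colonies suspended to about 5 × 10^5 CFU/ml final. Read after 18 to 24 h at 37°C. QC strains included S. aureus ATCC 29213 and E. coli ATCC 25922.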

Proteus vulgaris = assay: Antibacterial activity against Proteus vulgaris isolated from patient with diabetic foot infection after 18 to 24 hrs by broth microdilution method
How it was run: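 Isolates were subcultured on Trypticase soy blood agar and tested by broth microdilution in cation-adjusted Mueller-Hinton broth. In-house trays of twofold drug dilutions were stored at −70°C. Overnight colonies gave a final inoculum of about 5 × 10^5 CFU/ml. Plates were read after 18 to 24 h at 37°C.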

SMILES | MIC50 (Prevotella bivia) | MIC90 (Prevotella bivia) | MIC50 (Clostridium cadaveris) | MIC90 (Clostridium cadaveris) | MIC50 (Lacrimispora sphenoides [1]) | MIC90 (Lacrimispora sphenoides [1]) | MIC50 (Anaerococcus tetradius) | MIC90 (Anaerococcus tetradius) | MIC50 (Bacteroides caccae [4]) | MIC90 (Bacteroides caccae [4]) | MIC50 (Bacteroides ovatus) | MIC90 (Bacteroides ovatus) | Activity (Bacteroides caccae [6]) | Activity (Bacteroides stercoris) | MIC50 (Parabacteroides merdae) | MIC90 (Parabacteroides merdae) | Activity (Phocaeicola vulgatus) | Activity [7] | Activity [8] | Activity (Lacrimispora sphenoides [11]) | further results
CCC[C@@H]1C[C@@H](C(=O)N[C@@H]([C@H]2O[C@H](SC)[C@H](O)[C@@H](O)[C@H]2O)[C@H](C)Cl)N(C)C1 [CLINDAMYCIN] | ≤ 0.03 µg/mL | > 64 µg/mL | 0.5 µg/mL (≈ 1.18 µM) | 16 µg/mL (≈ 37.6 µM) | 0.5 µg/mL (≈ 1.18 µM) | 16 µg/mL (≈ 37.6 µM) | 0.125 µg/mL (≈ 0.294 µM) | 64 µg/mL (≈ 151 µM) | 2 µg/mL (≈ 4.71 µM) | > 64 µg/mL | 2 µg/mL (≈ 4.71 µM) | > 64 µg/mL | 20% | 20% | 2 µg/mL (≈ 4.71 µM) | > 64 µg/mL | 20% | 20% | 23% | 23% | Activity [2]: 100%; MIC50 [3]: 0.125 µg/mL (≈ 0.294 µM); MIC90 [3]: 8 µg/mL (≈ 18.8 µM); MIC50 (Streptococcus pyogenes): 0.125 µg/mL (≈ 0.294 µM); MIC90 (Streptococcus pyogenes): > 64 µg/mL; Activity [5]: 13%; MIC50 [9]: > 64 µg/mL; MIC90 [9]: > 64 µg/mL; MIC50 (Corynebacterium jeikeium): > 64 µg/mL; MIC90 (Corynebacterium jeikeium): > 64 µg/mL; MIC50 [10]: > 64 µg/mL; MIC90 [10]: > 64 µg/mL; MIC50 (Corynebacterium striatum): 2 µg/mL (≈ 4.71 µM); MIC90 (Corynebacterium striatum): > 64 µg/mL; Activity (Cutibacterium acnes): 0%; Activity [12]: 25%; Activity (Anaerococcus vaginalis): 18%
C[C@@H](O)[C@H]1C(=O)N2C(C(=O)O)=C(S[C@@H]3CN[C@H](C(=O)Nc4cccc(C(=O)O)c4)C3)[C@H](C)[C@H]12 [ERTAPENEM] | 0.25 µg/mL (≈ 0.526 µM) | 0.5 µg/mL (≈ 1.05 µM) | 0.25 µg/mL (≈ 0.526 µM) | 2 µg/mL (≈ 4.21 µM) | 0.25 µg/mL (≈ 0.526 µM) | 2 µg/mL (≈ 4.21 µM) | 0.125 µg/mL (≈ 0.263 µM) | 0.25 µg/mL (≈ 0.526 µM) | 1 µg/mL (≈ 2.1 µM) | 2 µg/mL (≈ 4.21 µM) | 1 µg/mL (≈ 2.1 µM) | 2 µg/mL (≈ 4.21 µM) | 0% | 0% | 1 µg/mL (≈ 2.1 µM) | 2 µg/mL (≈ 4.21 µM) | 0% | 0% | 0% | 0% | Activity (Enterobacter cloacae): 0%; MIC50 [3]: 4 µg/mL (≈ 8.41 µM); MIC90 [3]: > 32 µg/mL; MIC50 (Streptococcus pyogenes): ≤ 0.015 µg/mL; MIC90 (Streptococcus pyogenes): ≤ 0.015 µg/mL; Activity [5]: 0%; MIC50 (Proteus vulgaris): ≤ 0.015 µg/mL; MIC90 (Proteus vulgaris): 0.25 µg/mL (≈ 0.526 µM); MIC50 [9]: 1 µg/mL (≈ 2.1 µM); MIC90 [9]: 32 µg/mL (≈ 67.3 µM); MIC50 (Corynebacterium jeikeium): 1 µg/mL (≈ 2.1 µM); MIC90 (Corynebacterium jeikeium): 32 µg/mL (≈ 67.3 µM); MIC50 [10]: 1 µg/mL (≈ 2.1 µM); MIC90 [10]: 32 µg/mL (≈ 67.3 µM); MIC50 (Corynebacterium striatum): 0.5 µg/mL (≈ 1.05 µM); MIC90 (Corynebacterium striatum): 1 µg/mL (≈ 2.1 µM); Activity (Cutibacterium acnes): 0%; Activity [12]: 0%; Activity (Anaerococcus vaginalis): 0%
Cc1ncc([N+](=O)[O-])n1CCO [METRONIDAZOLE] | 4 µg/mL (≈ 23.4 µM) | 4 µg/mL (≈ 23.4 µM) | 0.125 µg/mL (≈ 0.73 µM) | 0.25 µg/mL (≈ 1.46 µM) | 0.125 µg/mL (≈ 0.73 µM) | 0.25 µg/mL (≈ 1.46 µM) | 0.5 µg/mL (≈ 2.92 µM) | 1 µg/mL (≈ 5.84 µM) | 0.5 µg/mL (≈ 2.92 µM) | 1 µg/mL (≈ 5.84 µM) | 0.5 µg/mL (≈ 2.92 µM) | 1 µg/mL (≈ 5.84 µM) | 0% | 0% | 0.5 µg/mL (≈ 2.92 µM) | 1 µg/mL (≈ 5.84 µM) | 0% | 0% | 0% | 0% | Activity (Cutibacterium acnes): 100%; Activity [12]: 0%; Activity (Anaerococcus vaginalis): 0%
